Source: article PMC3306222 (Biopolymers, 2011)
Where a SMILES comes first, the peptide text is derived from it. Bridges are numbered along the chain shown (N, C = ends). [ ]: non-standard residue; d: D form. S5 = C=CCCC[C@](C)(N)C(=O)O

Columns and labels:
[1] = Dynamic light scattering of free peptides; format: physicochemical; conditions: DLS, lower peptide concentration (100 µM)
Method in brief: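 Free stapled peptide stocks, quantified by absorbance at 280 nm, were diluted into D₂O or H₂O to 100 µM or 1 mM and centrifuged at 6,000–8,000 g before loading. Light scattering was recorded as one hundred 5-s scans per sample at ambient temperature and corrected for solvent signal. Normalized intensity was plotted against radius, and the hydrodynamic radius and polydispersity index of major peaks were reported.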

[2] = format: physicochemical; conditions: fit of NMR chemical shift changes with concentration, D2O, 298 K, pH 7.0
[3] = target: CA-CTD dimerization helix peptide CTD dimerization helix (Human immunodeficiency virus 1) (UniProt O93182); conditions: cited from earlier work

Compound | effective radius of gyration of monomer [1] [nm] | Kd of self-association, isodesmic model of indefinite association [2] [µM] | Kd [3] [µM]
CC[C@H](C)[C@H](N)C(=O)N[C@H](C(=O)N[C@@H](Cc1ccccc1)C(=O)N[C@@]1(C)CCC/C=C\CCC[C@@](C)(C(=O)N[C@@H](Cc2ccc(O)cc2)C(=O)N[C@@H](Cc2ccc(O)cc2)C(=O)NCC(=O)N[C@@H](CCCCN)C(=O)N[C@@H](CCCCN)C(=O)N[C@@H](CCCCN)C(N)=O)NC(=O)[C@H](CC(C)C)NC(=O)[C@H](CC(C)C)NC(=O)[C@H](CC(=O)O)NC1=O)[C@@H](C)O [NYAD-13] (H-ITF[S5]DLL[S5]YYGKKK-NH2; staple (Z) 4-8; N-terminus and C-terminus assumed) | 1 | 2500 ± 1400 | –
CA-CTD dimerization helix peptide CTD dimerization helix (from UniProt O93182) | – | – | 17
